Test results as given in ChEMBL document CHEMBL4261485, “Towards the rational design of novel drugs based on solubility, partitioning/distribution, biomimetic permeability and biological activity exemplified by 1,2,4-thiadiazole derivatives” (Medchemcomm, 2017).
In brackets after ≈: the same amount, converted by molar mass.

What was measured:
[1] = Permeability of compound at 5 mM using support layer at pH 7.4 at 298 K by spectrophotometric method; type: ADME; details: not told
How it was run: (§1)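 Franz diffusion cell at 298 K (±0.1 K). The donor (lower) chamber held 8 ml of drug solution, approximately 5 mM, in phosphate buffer saline (74 mM phosphate, pH 7.3–7.4, 280–290 mOsm with NaCl). The acceptor chamber held 1.5 ml buffer. Barrier was Permeapad or the support layer alone, without phospholipids. Cumulative permeated moles per barrier area were plotted against time in seconds. Replicates were at least triplicate, and Papp is the mean of the replicates.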

[2] = Thermodynamic solubility of compound in buffer at 298 +/- 0.1 K after 24 hrs by shake flask method; type: physicochemical; details: read-out: Therm_solubility
How it was run: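 Shake flask at 298 K (±0.1 K). Phosphate buffer pH 7.4 (I = 0.15 mol L−1) was stirred with solid for 24 h, an equilibration time chosen from kinetic plateau experiments. Aliquot was centrifuged 5 min at 298 K, then isothermally filtered (0.45 μm) and diluted. Concentration was read by UV spectrophotometry (200–400 nm). Value is the mean of at least three replicates.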

[3] = 1-octanol/buffer partition co-efficient of compound in neutral form at pH 7.4 at 298 K after 24 hrs by shake flask method; type: physicochemical; details: pH 7.4, 24 h
[4] = Apparent permeability of compound at 5 mM using permeapad barrier at pH 7.4 at 298 K by spectrophotometric method; type: ADME; details: not told; how it was run: as §1
Rattus norvegicus = species on record: Rattus norvegicus; test: Modulation of glutamate receptor in synaptosomes of rat brain cortex assessed as change in glutamate-induced 45Ca2+ uptake (K43/21) after 5 mins by liquid scintillation counting method; type: subcellular; parameters: concentration or dose not given beside the values
How it was run: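 Cortical synaptosomes (P2 fraction) from 9–10-day-old rats suspended in HEPES buffer pH 7.4 (NaCl, KCl, glucose; protein 1.5–2 mg mL−1), final Ca2+ 1.25 mM. 45Ca2+ uptake stimulated with 200 μM glutamate, 5 min at […]; stopped by GF/B filtration and three cold-buffer washes; beta counting. Uptake = stimulated minus unstimulated label, % of control; triplicate.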

[5] = 1-hexane/buffer partition co-efficient of compound in neutral form at pH 7.4 at 298 K after 24 hrs by shake flask method; type: physicochemical; details: pH 7.4, 24 h
[6] = Permeability of compound at 5 mM using lipid layer at pH 7.4 at 298 K by spectrophotometric method; type: ADME; details: not told
[7] = 1-octanol/buffer distribution co-efficient, log D of compound at pH 7.4 at 298 K after 24 hrs by shake flask method; type: physicochemical
How it was run: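 Shake flask. Buffer (pH 7.4) and 1-octanol were pre-saturated by vigorous mixing for 24 h at 298 K (±0.1 K) and then allowed to separate. Compound was dissolved in the buffer-saturated octanol as stock, then mixed with the octanol-saturated buffer for 24 h at 298 K. Both phases were quantified by UV spectrophotometry against calibration curves. D = Coct/Cbuf.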

[8] = 1-hexane/buffer distribution co-efficient, log D of compound at pH 7.4 at 298 K after 24 hrs by shake flask method; type: physicochemical; details: pH 7.4, 24 h

Row | SMILES | Papp at 5000 µM [1] | solubility thermodynamic at 24 h [2] | K [3] | Papp at 5000 µM [4] | Activity (Rattus norvegicus) | K [5] | Papp at 5000 µM [6] | logD at 24 h [7] | logD [8]
1 | CC(Cc1nsc(Nc2ccc(F)cc2)n1)NC1CC(C)(C)NC(C)(C)C1 (configuration not stated) | 16.3 ×10⁻⁶ cm/s | 18.2 mM (≈ 7130 µg/mL) | 5.06 ×10⁴ No_unit | 8.7 ×10⁻⁶ cm/s | 112% | 158 | 18.6 ×10⁻⁶ cm/s | 0.881 | –
2 | COc1ccc(Nc2nc(CC(C)O)ns2)cc1 (configuration not stated) | – | 3.04 mM (≈ 807 µg/mL) | 205 | – | 108% | 0.58 | – | 2.31 | –
3 | CC(Cc1nsc(NC2CC2)n1)NC1CC(C)(C)NC(C)(C)C1 (configuration not stated) | 27.6 ×10⁻⁶ cm/s | 310 mM (≈ 105000 µg/mL) | 3.19 ×10³ No_unit | 5.4 ×10⁻⁶ cm/s | 86% | 655.5 | 6.8 ×10⁻⁶ cm/s | 0.0828 | –
4 | Cc1cc(Nc2nc(CC(C)NC3CC(C)(C)NC(C)(C)C3)ns2)no1 (configuration not stated) | 31.7 ×10⁻⁶ cm/s | 14.1 mM (≈ 5340 µg/mL) | – | 3.4 ×10⁻⁶ cm/s | 108% | 258.6 | 3.7 ×10⁻⁶ cm/s | -0.426 | –
5 | Cc1cc(Nc2nc(CC(C)O)ns2)no1 (configuration not stated) | – | – | 45 | – | 109% | 0.18 | – | 1.65 | –
6 | Cc1ccc(Nc2nc(CC(C)NC3CC(C)(C)NC(C)(C)C3)ns2)cc1Cl (configuration not stated) | 20.6 ×10⁻⁶ cm/s | 5.57 mM (≈ 2350 µg/mL) | 7.31 ×10⁴ No_unit | 13.5 ×10⁻⁶ cm/s | 214% | 20.6 | 39.5 ×10⁻⁶ cm/s | 1.04 | 0.0031
7 | Cc1ccc(Cl)cc1Nc1nc(CC(C)NC2CC(C)(C)NC(C)(C)C2)ns1 (configuration not stated) | 30.8 ×10⁻⁶ cm/s | 4.86 mM (≈ 2050 µg/mL) | 4.56 ×10⁴ No_unit | 14.4 ×10⁻⁶ cm/s | 177% | 112.8 | 26.9 ×10⁻⁶ cm/s | 0.839 | –
8 | Cc1ccc(Nc2nc(CC(C)NC3CC(C)(C)NC(C)(C)C3)ns2)cc1 (configuration not stated) | 26.3 ×10⁻⁶ cm/s | 8.37 mM (≈ 3240 µg/mL) | 4.44 ×10⁴ No_unit | 12.2 ×10⁻⁶ cm/s | 128% | 89.3 | 22.8 ×10⁻⁶ cm/s | 0.82 | –
9 | CSc1cccc(Nc2nc(CC(C)NC3CC(C)(C)NC(C)(C)C3)ns2)c1 (configuration not stated) | 22.8 ×10⁻⁶ cm/s | 12 mM (≈ 5040 µg/mL) | 2.92 ×10⁴ No_unit | 10.1 ×10⁻⁶ cm/s | 117% | 92.9 | 18.2 ×10⁻⁶ cm/s | 0.643 | –
10 | Cc1ccc(Nc2nc(CC(C)O)ns2)cc1 (configuration not stated) | – | 2.19 mM (≈ 546 µg/mL) | 445 | – | 85% | 0.31 | – | 2.65 | –
11 | CC(O)Cc1nsc(Nc2ccc(Cl)cc2)n1 (configuration not stated) | – | 0.484 mM (≈ 130 µg/mL) | 380 | – | 89% | 0.46 | – | 2.58 | –
12 | CC(Cc1nsc(Nc2ccc(F)c(Cl)c2)n1)NC1CC(C)(C)NC(C)(C)C1 (configuration not stated) | 25.4 ×10⁻⁶ cm/s | 9.24 mM (≈ 3940 µg/mL) | 3.25 ×10⁴ No_unit | 13.9 ×10⁻⁶ cm/s | 189% | 42 | 30.9 ×10⁻⁶ cm/s | 0.699 | –
13 | CSc1cccc(Nc2nc(CC(C)O)ns2)c1 (configuration not stated) | – | – | 94 | – | 86.7% | 0.48 | – | 1.97 | –
14 | Cc1ccc(Nc2nc(CC(C)O)ns2)cc1Cl (configuration not stated) | – | 0.483 mM (≈ 137 µg/mL) | 1.038 ×10³ No_unit | – | 87% | 1.68 | – | 3.02 | –
15 | CC(O)Cc1nsc(Nc2ccc(Cl)c(Cl)c2)n1 (configuration not stated) | – | – | 610 | – | 51% | 0.17 | – | 2.79 | –
16 | CC(Cc1nsc(Nc2ccc(Br)cc2)n1)NC1CC(C)(C)NC(C)(C)C1 (configuration not stated) | 25.8 ×10⁻⁶ cm/s | 3.49 mM (≈ 1580 µg/mL) | 1.36 ×10⁴ No_unit | 6.5 ×10⁻⁶ cm/s | 82% | 85 | 9.5 ×10⁻⁶ cm/s | 0.31 | –
17 | CC(O)Cc1nsc(Nc2ccc(F)cc2)n1 (configuration not stated) | – | 3.4 mM (≈ 861 µg/mL) | 316 | – | 88% | 0.32 | – | 2.5 | –
18 | CC(Cc1nsc(Nc2ccc(Cl)c(Cl)c2)n1)NC1CC(C)(C)NC(C)(C)C1 (configuration not stated) | 15.7 ×10⁻⁶ cm/s | 7.45 mM (≈ 3300 µg/mL) | – | 9.8 ×10⁻⁶ cm/s | 305% | 72.3 | 26.1 ×10⁻⁶ cm/s | 1.1 | –
19 | Cc1ccc(Cl)cc1Nc1nc(CC(C)O)ns1 (configuration not stated) | – | 0.445 mM (≈ 126 µg/mL) | – | – | 88% | 0.56 | – | 3.02 | –
20 | CC(Cc1nsc(Nc2ccc(Cl)cc2)n1)NC1CC(C)(C)NC(C)(C)C1 (configuration not stated) | 21.9 ×10⁻⁶ cm/s | 3.72 mM (≈ 1520 µg/mL) | 1.22 ×10⁴ No_unit | 8.6 ×10⁻⁶ cm/s | 172% | 73 | 14.1 ×10⁻⁶ cm/s | 0.262 | –
21 | CC(O)Cc1nsc(Nc2ccc(F)c(Cl)c2)n1 (configuration not stated) | – | – | 226 | – | 75% | 0.16 | – | 2.35 | –
